Experimental data: ChEMBL document CHEMBL5303300, “EUbOPEN Chemogenomics Library - Multiplex” (2023)
Several values for one entry are separate records, joined by “and”; a condition that tells them apart may be missing. Identical values can stand only once.

Experiments:
Fibroblast = assay: Multiplex assay against human fibroblast; assay type: toxicity, cell-based; settings: number of replicates 2
Procedure, shortened: (§1)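 On a CQ1 microscope at 37°C and 5% CO2, live cells were imaged after compound addition. They had been stained at seeding with Hoechst33342, BioTracker Green Microtubule Cytoskeleton Dye, MitoTracker Red and Annexin V Alexa Fluor 680. CellPathfinder machine-learning gating assigned cells to Hoechst high-intensity objects or normal cells, normal cells to healthy, pyknosed or fragmented nuclei, and pyknosed cells to mitotic or apoptotic. Tubulin, mitochondrial-mass and membrane-permeability phenotypes are per cents of healthy-nucleus cells.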

HEK-293T = assay: Multiplex assay against HEK293T; assay type: toxicity, cell-based; settings: human, number of replicates 2; procedure, shortened: as §1
[1] = 12 h, 1 µM, compound concentration 1 uM
[2] = 12 h, 10 µM, compound concentration 10 uM
[3] = 24 h, 1 µM, compound concentration 1 uM
[4] = 24 h, 10 µM, compound concentration 10 uM
[5] = 48 h, 1 µM, compound concentration 1 uM
[6] = 48 h, 10 µM, compound concentration 10 uM

For `COc1cc(Nc2cnc(C#N)c(O[C@H](C)CN(C)C)n2)ncc1-c1cnn(C)c1`, the “Population Apoptotic (%)” value (Fibroblast; [1]) was 37% and 47%, the “Population Fragmented Nuclei (%)” value (Fibroblast; [1]) was 12% and 13% and the “Population Healthy Nuclei (%)” value (Fibroblast; [1]) was 67% and 77%. For the same compound, the “Population Hoechst High Intensity Objects (%)” value (Fibroblast; [1]) was 0%, the “Population Membrane Permeable-Phenotype (%)” value (Fibroblast; [1]) was 3% and 2% and the “Population Mitochondria Different-Phenotype (%)” value (Fibroblast; [1]) was 1%. For the same compound, the “Population Mitotic Cells (%)” value (Fibroblast; [1]) was 62% and 52%, the “Population Normal (%)” value (Fibroblast; [1]) was 100% and the “Population Pyknosed Nuclei (%)” value (Fibroblast; [1]) was 20% and 9%. For the same compound, the “Population Tubulin-Different-Phenotype (%)” value (Fibroblast; [1]) was 11% and 3%, the “Total Cell Count” value (Fibroblast; [1]) was 185 and 222 and the “Population Apoptotic (%)” value (Fibroblast; [2]) was 37% and 41%. The “Population Fragmented Nuclei (%)” value (Fibroblast; [2]) was 24% and 26%, the “Population Healthy Nuclei (%)” value (Fibroblast; [2]) was 69% and 64% and the “Population Hoechst High Intensity Objects (%)” value (Fibroblast; [2]) was 0%. For the same compound, the “Population Membrane Permeable-Phenotype (%)” value (Fibroblast; [2]) was 2% and 4%, the “Population Mitochondria Different-Phenotype (%)” value (Fibroblast; [2]) was 0% and the “Population Mitotic Cells (%)” value (Fibroblast; [2]) was 62% and 58%. For the same compound, the “Population Normal (%)” value (Fibroblast; [2]) was 99% and 100%, the “Population Pyknosed Nuclei (%)” value (Fibroblast; [2]) was 5% and 8% and the “Population Tubulin-Different-Phenotype (%)” value (Fibroblast; [2]) was 26% and 17%. The “Total Cell Count” value (Fibroblast; [2]) was 300 and 346, the “Population Apoptotic (%)” value (Fibroblast; [3]) was 50% and 40% and the “Population Fragmented Nuclei (%)” value (Fibroblast; [3]) was 9% and 11%. For the same compound, the “Population Healthy Nuclei (%)” value (Fibroblast; [3]) was 80% and 78%, the “Population Hoechst High Intensity Objects (%)” value (Fibroblast; [3]) was 0% and the “Population Membrane Permeable-Phenotype (%)” value (Fibroblast; [3]) was 2% and 3%. For the same compound, the “Population Mitochondria Different-Phenotype (%)” value (Fibroblast; [3]) was 2% and 1%, the “Population Mitotic Cells (%)” value (Fibroblast; [3]) was 50% and 60% and the “Population Normal (%)” value (Fibroblast; [3]) was 100%. For the same compound, the “Population Pyknosed Nuclei (%)” value (Fibroblast; [3]) was 9%, the “Population Tubulin-Different-Phenotype (%)” value (Fibroblast; [3]) was 13% and 5% and the “Total Cell Count” value (Fibroblast; [3]) was 168 and 206. For the same compound, the “Population Apoptotic (%)” value (Fibroblast; [4]) was 61% and 70%, the “Population Fragmented Nuclei (%)” value (Fibroblast; [4]) was 28% and 29% and the “Population Healthy Nuclei (%)” value (Fibroblast; [4]) was 67% and 65%. For the same compound, the “Population Hoechst High Intensity Objects (%)” value (Fibroblast; [4]) was 1% and 0%, the “Population Membrane Permeable-Phenotype (%)” value (Fibroblast; [4]) was 3% and 0% and the “Population Mitochondria Different-Phenotype (%)” value (Fibroblast; [4]) was 1% and 0%. For the same compound, the “Population Mitotic Cells (%)” value (Fibroblast; [4]) was 38% and 30%, the “Population Normal (%)” value (Fibroblast; [4]) was 98% and 100% and the “Population Pyknosed Nuclei (%)” value (Fibroblast; [4]) was 4% and 5%. For the same compound, the “Population Tubulin-Different-Phenotype (%)” value (Fibroblast; [4]) was 24% and 13%, the “Total Cell Count” value (Fibroblast; [4]) was 292 and 355 and the “Population Apoptotic (%)” value (Fibroblast; [5]) was 43% and 64%. For the same compound, the “Population Fragmented Nuclei (%)” value (Fibroblast; [5]) was 14% and 12%, the “Population Healthy Nuclei (%)” value (Fibroblast; [5]) was 75% and 80% and the “Population Hoechst High Intensity Objects (%)” value (Fibroblast; [5]) was 0%. For the same compound, the “Population Membrane Permeable-Phenotype (%)” value (Fibroblast; [5]) was 0% and 1%, the “Population Mitochondria Different-Phenotype (%)” value (Fibroblast; [5]) was 0% and the “Population Mitotic Cells (%)” value (Fibroblast; [5]) was 56% and 35%. For the same compound, the “Population Normal (%)” value (Fibroblast; [5]) was 100%, the “Population Pyknosed Nuclei (%)” value (Fibroblast; [5]) was 9% and 6% and the “Population Tubulin-Different-Phenotype (%)” value (Fibroblast; [5]) was 8% and 1%. For the same compound, the “Total Cell Count” value (Fibroblast; [5]) was 170 and 205, the “Population Apoptotic (%)” value (Fibroblast; [6]) was 43% and 75% and the “Population Fragmented Nuclei (%)” value (Fibroblast; [6]) was 27% and 30%. The “Population Healthy Nuclei (%)” value (Fibroblast; [6]) was 66%, the “Population Hoechst High Intensity Objects (%)” value (Fibroblast; [6]) was 0% and the “Population Membrane Permeable-Phenotype (%)” value (Fibroblast; [6]) was 1% and 2%. For the same compound, the “Population Mitochondria Different-Phenotype (%)” value (Fibroblast; [6]) was 0%, the “Population Mitotic Cells (%)” value (Fibroblast; [6]) was 56% and 25% and the “Population Normal (%)” value (Fibroblast; [6]) was 100% and 99%. For the same compound, the “Population Pyknosed Nuclei (%)” value (Fibroblast; [6]) was 5% and 3%, the “Population Tubulin-Different-Phenotype (%)” value (Fibroblast; [6]) was 29% and 12% and the “Total Cell Count” value (Fibroblast; [6]) was 312 and 369. For the same compound, the “Population Apoptotic (%)” value (HEK-293T; [1]) was 43% and 40%, the “Population Fragmented Nuclei (%)” value (HEK-293T; [1]) was 3% and the “Population Healthy Nuclei (%)” value (HEK-293T; [1]) was 78% and 82%. The “Population Hoechst High Intensity Objects (%)” value (HEK-293T; [1]) was 4% and 7%, the “Population Membrane Permeable-Phenotype (%)” value (HEK-293T; [1]) was 5% and 3% and the “Population Mitochondria Different-Phenotype (%)” value (HEK-293T; [1]) was 19% and 14%. For the same compound, the “Population Mitotic Cells (%)” value (HEK-293T; [1]) was 56% and 59%, the “Population Normal (%)” value (HEK-293T; [1]) was 95% and 92% and the “Population Pyknosed Nuclei (%)” value (HEK-293T; [1]) was 18% and 14%. For the same compound, the “Population Tubulin-Different-Phenotype (%)” value (HEK-293T; [1]) was 54% and 50%, the “Total Cell Count” value (HEK-293T; [1]) was 593 and 622 and the “Population Apoptotic (%)” value (HEK-293T; [2]) was 59% and 57%. The “Population Fragmented Nuclei (%)” value (HEK-293T; [2]) was 2%, the “Population Healthy Nuclei (%)” value (HEK-293T; [2]) was 62% and 75% and the “Population Hoechst High Intensity Objects (%)” value (HEK-293T; [2]) was 6% and 4%. For the same compound, the “Population Membrane Permeable-Phenotype (%)” value (HEK-293T; [2]) was 5% and 3%, the “Population Mitochondria Different-Phenotype (%)” value (HEK-293T; [2]) was 45% and 52% and the “Population Mitotic Cells (%)” value (HEK-293T; [2]) was 40% and 43%. For the same compound, the “Population Normal (%)” value (HEK-293T; [2]) was 93% and 95%, the “Population Pyknosed Nuclei (%)” value (HEK-293T; [2]) was 35% and 21% and the “Population Tubulin-Different-Phenotype (%)” value (HEK-293T; [2]) was 87% and 90%. The “Total Cell Count” value (HEK-293T; [2]) was 383 and 486, the “Population Apoptotic (%)” value (HEK-293T; [3]) was 28% and 26% and the “Population Fragmented Nuclei (%)” value (HEK-293T; [3]) was 5%. For the same compound, the “Population Healthy Nuclei (%)” value (HEK-293T; [3]) was 84% and 80%.
